Data from ChEMBL document CHEMBL3286113, “New potent antibacterial oxazolidinone (MRX-I) with an improved class safety profile” (J Med Chem, 2014).
pIC50: −log10 of the molar value. ≈ marks a conversion by molar mass, not a printed value.

Key:
Staphylococcus aureus [1] = experiment: Antibacterial activity against Staphylococcus aureus; assay type: functional
Staphylococcus aureus [2] = experiment: Antibacterial activity against methicillin-resistant Staphylococcus aureus SAU1009; assay type: functional
Summary of the method: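 MIC against MRSA strain SAU1009.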

[3] = target: T1, Amine oxidase [flavin-containing] A (Homo sapiens, UniProt P21397); experiment: Inhibition of human recombinant MAO-A expressed in yeast after 1 hr by luciferin-based luminescence assay
T1 sequence (P21397 whole entry): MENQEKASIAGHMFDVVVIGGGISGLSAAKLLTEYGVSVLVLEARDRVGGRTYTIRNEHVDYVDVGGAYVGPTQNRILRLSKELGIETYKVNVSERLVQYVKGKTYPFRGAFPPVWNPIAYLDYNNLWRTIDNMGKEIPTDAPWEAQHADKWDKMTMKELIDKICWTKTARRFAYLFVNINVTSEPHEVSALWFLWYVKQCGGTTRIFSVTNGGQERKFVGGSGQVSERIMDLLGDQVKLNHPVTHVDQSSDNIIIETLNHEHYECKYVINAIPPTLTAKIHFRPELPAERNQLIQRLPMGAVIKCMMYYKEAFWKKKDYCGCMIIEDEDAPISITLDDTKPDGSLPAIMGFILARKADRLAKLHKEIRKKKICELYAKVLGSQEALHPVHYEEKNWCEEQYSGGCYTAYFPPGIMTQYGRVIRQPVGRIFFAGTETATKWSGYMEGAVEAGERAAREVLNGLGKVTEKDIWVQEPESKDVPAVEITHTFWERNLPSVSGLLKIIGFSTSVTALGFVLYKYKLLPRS

Staphylococcus aureus [4] = experiment: Antibacterial activity against Staphylococcus aureus in po dosed mouse septicemia model; assay type: functional
Staphylococcus aureus [5] = experiment: Antibacterial activity against Staphylococcus aureus UC9213; assay type: functional

SMILES	MIC (Staphylococcus aureus [2])	ED50 (Staphylococcus aureus [4])	also measured
CC(=O)NC[C@H]1CN(c2ccc(C(C)=O)cc2F)C(=O)O1	–	–	MIC (Staphylococcus aureus [1]): 32 µg/mL (≈ 109 µM)
O=C1O[C@@H](CO)CN1c1ccc(-c2ccc(N3CCOC3=O)nc2)c(F)c1	0.125 µg/mL (≈ 0.335 µM)	–	–
CC(=O)NC[C@H]1CN(c2ccc(N3C=CC(=O)CC3)c(F)c2)C(=O)O1	–	10 mg/kg	pIC50 [3]: 4.96; MIC (Staphylococcus aureus [5]): 0.5 µg/mL (≈ 1.44 µM)
N#Cc1ccc(-c2ccc(N3C[C@H](CO)OC3=O)cc2F)cn1	0.25 µg/mL (≈ 0.798 µM)	–	–
N#Cc1ccc(-c2ccc(N3C[C@H](CO)OC3=O)c(F)c2F)cn1	1 µg/mL (≈ 3.02 µM)	–	–
O=C1OCCN1c1ccc(-c2ccc(N3C[C@H](CO)OC3=O)c(F)c2F)cn1	0.5 µg/mL (≈ 1.28 µM)	–	–
Cn1nnc(-c2ccc(-c3ccc(N4C[C@H](CO)OC4=O)c(F)c3F)cn2)n1	1 µg/mL (≈ 2.58 µM)	–	–
CC(=O)NC[C@H]1CN(c2ccc(N3C=CC(=O)CC3)c(F)c2F)C(=O)O1	1 µg/mL (≈ 2.74 µM)	15.9 mg/kg	pIC50 [3]: < 3.56
CC(=O)NC[C@H]1CN(c2cc(F)c(N3C=CC(=O)CC3)c(F)c2F)C(=O)O1	2 µg/mL (≈ 5.22 µM)	> 20 mg/kg	–
